# Measurements: paper PMC12169410 (Epilepsia, 2025)
# Several values for one entry are separate records, joined by “and”; a condition that tells them apart may be missing. Equal entries are not always repeated.
# Experiments:
# Format in all cases: in vivo
# [1] = system: amygdala kindled Wistar rats; experiment: Amygdala kindled rat seizure model; details: 16 mg/kg orally, 60 min prior to stimulation
# Procedure, shortened: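 Male Wistar rats had electrodes implanted under isoflurane with carprofen (5 mg/kg s.c.). Each treatment ran over 2 days with a 2-day washout. Day 1: oral vehicle (0.5% methylcellulose), then stimulation 60 or 120 min later. […] Seizures were scored on the Racine scale (0–5), and amygdala and cortical EEG afterdischarge duration was analysed off-line. Statistics: Wilcoxon test (severity) and paired t test (afterdischarge) vs baseline.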
# [2] = system: CF‐1 mice, 6 Hz psychomotor seizure; experiment: Mouse 6 Hz seizure test; details: 1 mg/kg i.p., 0.25 h pretreatment
# [3] = system: Genetic Absence Epilepsy Rat from Strasbourg (GAERS); experiment: GAERS model, spontaneous spike-and-wave discharges; details: 3 mg/kg oral; discharges increased progressively afterwards
# Procedure, shortened: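 Adult male GAERS rats (4–8 months) had frontal and parietal cortical EEG recorded while freely moving. […] SWDs were counted over a 20-min baseline (−25 to −5 min) and in 20-min epochs from 10 to 130 min post-dose. Analysis: mixed-model repeated-measures ANOVA with Dunnett vs vehicle; ED50 from a variable-slope curve fit of overall rate as % baseline.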
# CF‐1 mice = experiment: Mouse fixed-speed rotarod test of minimal motor impairment; details: 1 mg/kg i.p.
# Procedure, shortened: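 Mice were tested on a fixed-speed rotarod at 6 rpm immediately before 6 Hz stimulation at 32 or 44 mA. A mouse falling off 3 times within 1 min was scored impaired. The experimenter was blinded to treatment.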
compound,measurement,setting,value
CN1C(=O)CN=C(c2ccccc2)c2cc(Cl)ccc21 [Diazepam],Change in mean afterdischarge duration in the amygdala vs baseline,[1],−69%
same,Change in mean afterdischarge duration in the cortex vs baseline,[1],−75%
same,Change in mean seizure severity score (Racine scale) vs baseline,[1],−3.7
same,Seizure protection 32 mA (mice protected/tested),[2]; 32 mA,10/10
same,Seizure protection 44 mA (mice protected/tested),[2]; 44 mA,3 of 10 and 3/10
same,Effect on SWDs in the first epoch (10–30 min),[3],rapid and almost complete elimination of SWDs
same,"Rotarod impairment (mice impaired/tested), 32 mA group",CF‐1 mice; immediately prior to 6 Hz 32 mA stimulation,0/10
same,"Rotarod impairment (mice impaired/tested), 44 mA group",CF‐1 mice; immediately prior to 6 Hz 44 mA stimulation,0/10
